We go through eleven compounds from ChEMBL document CHEMBL2029271, “Design and synthesis of cannabinoid receptor 1 antagonists for peripheral selectivity” (J Med Chem, 2012).

The target in data set [1] is T1, Cannabinoid receptor 1 (Homo sapiens, UniProt P21554). The data set is described as follows: biochemical. Type of data set: cell-based, CHO-K1.
The target in another data set is Cannabinoid receptor 2 (Homo sapiens, UniProt P34972). The data set is described as follows: Displacement of [3H]CP55940 from CB2 receptor expressed in CHO-K1 cells. Format: cell-based. In general terms: Displacement assays read how much labelled ligand stays bound in the presence of the test substance.
For a further data set, the species on record is Homo sapiens. The experiment in a line: Selectivity ratio of Ki for CB2 receptor to Ki for human CB1 receptor.
A further data set has as its system MDCK. The experiment in a line: Permeability from apical to basal side of MDCK cells expressing human mdr1 gene. Type of data set: ADME, cell-based, Canis lupus familiaris. The conditions noted are these: dog. In a few lines:
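MDCK-mdr1 cells grown 4 days to confluence on Transwell-type filters in DMEM/F12 with 10% FBS and antibiotics. Compound added apically at 3.16 μM in HBSS with 25 mM D-glucose, HEPES-buffered to pH 7.4; 1 hr at 37°C. Apical and basal samples collected and analysed by LC-MS/MS (MRM).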

A short description of data set [2]: Metabolic stability in human hepatic S9 fraction assessed as compound remaining at 10 uM after 120 mins. Format: ADME, Liver. The conditions noted are these: s9, 2 h. In a few lines: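 Human hepatic S9 (1 mg/ml) with 10 μM final compound in 50 mM potassium phosphate pH 7.4, 3 mM MgCl2, NADPH regenerating system (NADP 1 mM, glucose-6-phosphate 5 mM, G6PDH 1 unit/ml). Triplicates sampled at 0, 15, 30, 60, 120 min; stopped with 3 volumes acetonitrile; LC-MS/MS (MRM) against matrix standard curves; % parent remaining at 120 min.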

For data set [3], the system named is Plasma. The experiment in a line: Metabolic stability in human plasma assessed as compound remaining at 10 uM preincubated for 5 mins measured after 60 mins. Type of data set: ADME, cell-free. The conditions noted are these: 1 h. Summed up: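 Human plasma, 1 ml per sample at 37°C, 5 min pre-incubation, then compound at 10 μM final, sampled at 0, 30 and 60 min. Reactions stopped with acetonitrile; LC-MS/MS (MRM) quantitation with standards in blank matrix; % parent remaining at 60 min.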

Data set [4] concerns the target T1, Cannabinoid receptor 1. To be noted: CHO-K1.
Data set [5] has as its target T1, Cannabinoid receptor 1. The data set is described as follows: biochemical.
Data set [6] in a line: (§1) Plasma concentration in Sprague-Dawley rat at 10 mg/kg, po after 30 mins. Format: ADME, organism-based. The conditions noted are these: Sprague-Dawley, plasma. On the set-up: dose 10 mg/kg, route oral. Summed up: (§2)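 Orally dosed male Sprague Dawley rats (7–8 weeks; 10 mg/kg in corn oil) sampled by tail vein at 30 minutes. Plasma acetonitrile-precipitated with reserpine internal standard; supernatant injected undiluted for LC-MS/MS, with standards in blank plasma.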

Data set [7] is described as follows: Plasma concentration in Sprague-Dawley rat at 10 mg/kg, po after 60 mins. Type of data set: ADME, organism-based. Further details: dose 10 mg/kg, route oral. In a few lines: (§3)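 Male Sprague Dawley rats, 7–8 weeks old, dosed 10 mg/kg orally (corn oil) or ip (1:1:18 ethanol:cremophor:saline). Plasma collected 1 hour post-dose, acetonitrile-precipitated with reserpine internal standard, supernatant diluted in 50:50 methanol:water, quantified by LC-MS/MS against standards in blank plasma.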

The nature of data set [8]: Plasma concentration in Sprague-Dawley rat at 10 mg/kg, ip after 60 mins. Format: ADME, organism-based. Further details: dose 10 mg/kg, route intraperitoneal. Summed up: as §3
Data set [9] is described as follows: (§4) Drug uptake in Sprague-Dawley rat brain at 10 mg/kg, po after 60 mins. Further details: dose 10 mg/kg, route oral. To be noted: Sprague-Dawley, brain, read-out: Drug uptake. Format: ADME, organism-based. In a few lines: (§5)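 Male Sprague Dawley rats, 7–8 weeks old, given 10 mg/kg orally (corn oil) or ip (1:1:18 ethanol:cremophor:saline). Brain taken 1 hour post-dose; left lobe homogenized in 50:50 ethanol:water, protein-precipitated with acetonitrile plus reserpine internal standard, analysed by LC-MS/MS against standards in blank brain homogenate.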

A short description of data set [10]: Drug uptake in Sprague-Dawley rat brain at 10 mg/kg, ip after 60 mins. On the set-up: dose 10 mg/kg, route intraperitoneal. To be noted: read-out: Drug uptake. Format: ADME, organism-based. Summed up:
as §5

Data set [11] concerns Nucleic Acid. The experiment in a line: Ratio of drug level in brain to plasma in Sprague-Dawley rat at 10 mg/kg, ip after 60 mins. Format: ADME, organism-based. Further details: dose 10 mg/kg, route intraperitoneal. To be noted: 1 h. Summed up: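 Male Sprague Dawley rats, 7–8 weeks, given 10 mg/kg ip in 1:1:18 ethanol:cremophor:saline; plasma and brain taken at 1 h. Plasma and left-lobe brain homogenate (50:50 ethanol:water) protein-precipitated with acetonitrile, reserpine internal standard; LC-MS/MS MRM vs standards in blank matrices; brain:plasma concentration ratio.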

Data set [12] has as its system Nucleic Acid. The experiment in a line: Ratio of drug level in brain to plasma in Sprague-Dawley rat at 10 mg/kg, po after 60 mins. To be noted: 1 h. Further details: dose 10 mg/kg, route oral. Type of data set: ADME, organism-based. Summed up: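 Male Sprague Dawley rats, 7–8 weeks, dosed orally at 10 mg/kg in corn oil; plasma and brain collected 1 h post-dose (tail-vein blood also at 30 min). Acetonitrile precipitation with reserpine internal standard, brain left lobe homogenized in 50:50 ethanol:water; LC-MS/MS MRM with blank-matrix standards; brain:plasma concentration ratio.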

For a further data set, the system named is Brain. The data set is described as §4. Format: ADME, organism-based. Further details: dose 10 mg/kg, route oral. The conditions noted are these: in vivo, 1 h, BLD = below limit of detection. Summed up:
as §5

The test system of data set [13] is Plasma. The data set is described as §1. Type of data set: ADME, organism-based. On the set-up: dose 10 mg/kg, route oral. The conditions noted are these: in vivo, 0.5 h, BLD = below limit of detection. Summed up:
as §2

Structures are written as SMILES.
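Wherever Ke is given: antagonism measured as blockade of CP55940-evoked intracellular Ca2+ rise, read fluorometrically, in cells additionally carrying Galphaq16.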

Chain of Cannabinoid receptor 2 (P34972 whole entry): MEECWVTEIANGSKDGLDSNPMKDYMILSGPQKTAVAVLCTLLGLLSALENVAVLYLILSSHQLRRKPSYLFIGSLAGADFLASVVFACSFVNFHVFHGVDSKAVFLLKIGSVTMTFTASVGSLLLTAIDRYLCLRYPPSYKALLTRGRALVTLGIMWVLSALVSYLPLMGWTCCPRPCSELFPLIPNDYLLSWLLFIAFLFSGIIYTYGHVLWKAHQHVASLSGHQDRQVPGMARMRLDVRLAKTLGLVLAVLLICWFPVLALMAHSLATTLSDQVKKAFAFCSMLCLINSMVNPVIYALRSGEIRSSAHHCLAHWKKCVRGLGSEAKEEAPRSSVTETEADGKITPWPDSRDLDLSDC
T1 sequence (P21554 whole entry): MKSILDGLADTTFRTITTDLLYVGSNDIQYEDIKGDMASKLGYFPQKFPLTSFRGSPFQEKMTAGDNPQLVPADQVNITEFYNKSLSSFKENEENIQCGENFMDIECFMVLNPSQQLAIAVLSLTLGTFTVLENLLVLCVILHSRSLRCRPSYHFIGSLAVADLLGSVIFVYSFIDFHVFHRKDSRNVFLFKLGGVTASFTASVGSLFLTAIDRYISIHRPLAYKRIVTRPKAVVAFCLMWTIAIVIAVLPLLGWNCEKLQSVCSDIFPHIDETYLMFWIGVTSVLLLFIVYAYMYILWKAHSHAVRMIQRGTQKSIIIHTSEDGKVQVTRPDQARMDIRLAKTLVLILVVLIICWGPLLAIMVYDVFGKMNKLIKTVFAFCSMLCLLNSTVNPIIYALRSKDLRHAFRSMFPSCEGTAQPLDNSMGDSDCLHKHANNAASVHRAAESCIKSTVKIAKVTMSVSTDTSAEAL

For the compound `Cc1c(C(=O)N2CCC(NC(=O)NCc3ccccc3)(c3ccccc3)CC2)nn(-c2ccc(Cl)cc2Cl)c1-c1ccc(Cl)cc1`, the values for the Ki at Cannabinoid receptor 1 [1] and at Cannabinoid receptor 2 were 43 nM and 17100 nM, respectively. For the same compound, in the data set filed under Homo sapiens, the Ratio Ki worked out at 398. In the data set on MDCK, the permeability is on record as less than 1%. Further, the Stability is on record as 18% in [2] and 82% with Plasma [3]. The Ke at Cannabinoid receptor 1 [4] turned out to be 2.1 nM.

Consider `Cc1c(C(=O)N2CCC(C(N)=O)(c3ccccc3)CC2)nn(-c2ccc(Cl)cc2Cl)c1-c1ccc(Cl)cc1`, for which the Ratio Ki in the data set listed under Homo sapiens is 1600. The same compound had a permeability in the data set on MDCK of 8%. Also, the Ke on Cannabinoid receptor 1 [4] came out at 0.4 nM. Affinity on Cannabinoid receptor 1 [5] was put at a Ki of 0.4 nM.

For the compound `Cc1c(C(=O)NN2CCCCC2)nn(-c2ccc(Cl)cc2Cl)c1-c1ccc(Cl)cc1` [RIMONABANT], the Stability in data set [2] is 47%; in the data set on Plasma [3] it was more than 90%.

Regarding `Cc1c(C(=O)N2CCC(NC(=O)OC(C)(C)C)(c3ccccc3)CC2)nn(-c2ccc(Cl)cc2Cl)c1-c1ccc(Cl)cc1`, the Ratio Ki in the data set filed under Homo sapiens came out at 49.9. Also, in the data set on MDCK, the permeability is less than 1%. In addition, the Stability in data set [2] is 88%; in the data set with Plasma [3], more than 90%. At Cannabinoid receptor 1 [4], the Ke was determined as 20.2 nM.

For `Cc1c(C(=O)NCC2CCC(CNS(N)(=O)=O)CC2)nn(-c2ccc(Cl)cc2Cl)c1-c1ccc(Cl)cc1` (stereo not given), the Stability in data set [2] is recorded as 62%; in the data set with Plasma [3], more than 90%.

With `CCOC(=O)N1CCC(NC(=O)c2nn(-c3ccc(Cl)cc3Cl)c(-c3ccc(Cl)cc3)c2C)CC1`, the figures for the Ki on Cannabinoid receptor 1 [1] and on Cannabinoid receptor 2 were 9.2 nM and 3000 nM, respectively. The Ratio Ki in the data set listed under Homo sapiens came out at 326. The compound also gave a permeability with MDCK of less than 1%. In addition, the Ke at Cannabinoid receptor 1 [4] was 3 nM.

On to `Cc1c(C(=O)NCC2CCC(CNS(C)(=O)=O)CC2)nn(-c2ccc(Cl)cc2Cl)c1-c1ccc(Cl)cc1` (stereo not given), for which the Stability in data set [2] is on record as 37%; in the data set with Plasma [3], more than 90%.

Regarding `Cc1c(C(=O)NC2CCN(C(=O)NC(C)(C)C)CC2)nn(-c2ccc(Cl)cc2Cl)c1-c1ccc(Cl)cc1`, the Ki (in general, a dissociation constant, usually derived from enzyme kinetics or from competition with a known ligand) at Cannabinoid receptor 1 [1] amounted to 14.7 nM; on Cannabinoid receptor 2 it was 3350 nM. For the same compound, the Ratio Ki in the data set filed under Homo sapiens amounted to 228. The same compound had a permeability in the data set on MDCK of less than 1%. Moreover, in the data set with Plasma [3], the Stability is 71%. Besides, in [6], the concentration at 0.5 h came out at 5.08 ng/mL. The concentration at 1 h in data set [7] was 28 ng/mL; in data set [8], 67.4 ng/mL; in data set [9], 4.46 ng/mL; in [10], 25.5 ng/mL. Further, the BPR in the data set on Nucleic Acid [11] was found to be 0.379; with Nucleic Acid [12], 0.16. At Cannabinoid receptor 1 [4], this compound yielded a Ke of 78 nM.

`Cc1c(C(=O)N2CCC(NC(=O)NC(C)(C)C)(c3ccccc3)CC2)nn(-c2ccc(Cl)cc2Cl)c1-c1ccc(Cl)cc1`: at Cannabinoid receptor 2, the Ki turned out to be 20000 nM. The Ratio Ki in the data set listed under Homo sapiens was 425. Besides, the permeability in the data set on MDCK was less than 1%. The Stability in data set [2] is on record as 88%; in the data set on Plasma [3], more than 90%. Moreover, the concentration at 0.5 h in data set [6] turned out to be 3.72 ng/mL. The concentration at 1 h turned out to be 10.3 ng/mL in data set [7], 386 ng/mL in [8] and 12.4 ng/mL in [10]. Besides, the Drug uptake entry in the data set with Brain is given as “BLD”. In addition, the BPR in the data set on Nucleic Acid [11] came to 0.032. The same compound registered a Ke on Cannabinoid receptor 1 [4] of 2.4 nM.

Regarding `Cc1c(C(=O)NC2CCN(C(=O)OC(C)(C)C)CC2)nn(-c2ccc(Cl)cc2Cl)c1-c1ccc(Cl)cc1`, the Ki came to 2.9 nM at Cannabinoid receptor 1 [1] and 2510 nM at Cannabinoid receptor 2. Also, in the data set filed under Homo sapiens, the Ratio Ki stood at 878. The same compound returned a permeability in the data set with MDCK of less than 1%. For the same compound, the Stability (in [2]; in the data set with Plasma [3]) was more than 90% each time. In addition, in the data set on Plasma [13], the Cp entry is recorded as “BLD”. For the same compound, the concentration at 1 h in data set [7] amounted to 13.2 ng/mL; in data set [8], 197 ng/mL; in [10], 4.2 ng/mL. In addition, in the data set with Brain, the Drug uptake entry is recorded as “BLD”. In addition, in the data set on Nucleic Acid [11], the BPR came out at 0.0214. This compound also gave a Ke on Cannabinoid receptor 1 [4] of 4.7 nM.

Regarding `Cc1c(C(=O)N[C@@H]2CCCN(C(=O)OC(C)(C)C)C2)nn(-c2ccc(Cl)cc2Cl)c1-c1ccc(Cl)cc1`, the Ki on Cannabinoid receptor 1 [1] is 22.3 nM; at Cannabinoid receptor 2, 6720 nM. Moreover, the Ratio Ki in the data set listed under Homo sapiens turned out to be 302. The compound further yielded a permeability with MDCK of less than 1%. In addition, the Ke at Cannabinoid receptor 1 [4] came out at 52 nM.
